Bioassay records from PubChem BioAssay.
IEC-6 cytotox = IEC-6 cytotoxicity, counter-screen for KLF5 inhibitors; luminescence viability; inhibition, % at 5 µM; 0.78% of 290,000 active; AID 1825; in the data active = inhibition above about 22%;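 also: 0% = plate median of test compound wells and 100% = cytotoxic reference compound wells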
Ba/F3 V617F tox = lowers viability of Ba/F3 cells expressing EpoR and JAK2V617F | ATP luminescence | inhibition, % at 5.6 µM | 1.1% of 220,000 active | AID 1446;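 active = inhibition above the campaign mean plus 3 SD over all tested compounds, cut at about 24% in these data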;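 also: cytokine-independent growth of Ba/F3 cells driven by EpoR plus mutant JAK2; 0% = DMSO-treated cells and 100% = JAK inhibitor I control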
BaF3 parental = parental Ba/F3 viability inhibition as JAK2V617F counter-screen | CellTiter-Glo ATP luminescence | 1.1% of 220,000 active | inhibition, % at 5.6 µM;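 active = inhibition above a per-campaign cutoff, the mean inhibition of all tested compounds plus 3 SD, cut at about 27% in these data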;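 also: 0% = DMSO wells and 100% = JAK Inhibitor I control wells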
APP transl inh = APP translation inhibition | 0.82% of 190,000 active | inhibition, % at 2 µM | SH-SY5Y APP 5'UTR-luciferase reporter, luminescence;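 active = inhibition above a set limit, derived from the sample mean plus 3 SD, cut at about 45% in these data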
b-catenin transl = beta-catenin nuclear translocation modulation; HeLa beta-catenin nuclear translocation, immunofluorescence imaging; nuclear translocation activity, % at 5 µM; 0.3% of 190,000 active; AID 1665;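 active = nuclear translocation activity above 50% at 5 µM, with a well cell count of 50 or more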;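 also: per-cell ratio of nuclear to cytoplasmic median beta-catenin stain intensity; plate controls were DMSO negative control for no effect and GSK-3 inhibitor IX positive control for full effect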
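Assay system: human HeLa cells, native beta-catenin; doses: 5 µM primary, 0.02–20 µM confirmation; incubation: compound treatment 24 h, 37°C, 5% CO2; technique: fluorescence imaging of beta-catenin antibody stain plus DAPI; measure: % activation, nuclear-to-cytoplasmic median beta-catenin signal ratio per cell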
MT stabilize HCS = microtubule stabilizers in HeLa cells. HeLa tubulin immunostaining HCS, 24 h; share of cells brighter than vehicle mean+2SD. % tubulin-high responders, % at 10 µM. 0.83% of 200,000 active. AID 2205;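 active = plate Z-score above 3 for both tubulin-high and condensed-nucleus cell shares, with cell loss under 80%, at 10 µM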;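 also: anti alpha tubulin signal scored within the nucleus-defined area of each cell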
Starred values were filed as active, the others as inactive; x = no result given. Only some compounds are listed: those with a hit (about 2.2% of all), similar ones and a draw of the others.

SMILES	IEC-6 cytotox	Ba/F3 V617F tox	BaF3 parental	APP transl inh	b-catenin transl	MT stabilize HCS
CCC(CC)c1nnc(NC(=O)c2cc(-c3ccccc3)nc3ccccc23)s1	1	-5	1	-2	0	4
O=C(NCc1ccccc1)c1ccc(S(=O)(=O)N2CCCC2)cc1	4	-3	0	51*	0	2
COc1ccc(/C=C/C(=O)NC(=S)NNC(=O)c2ccco2)cc1	4	-1	6	-35	-2	33*
COc1ccc2c(c1OC)C(=O)OC2C1c2c(cc3c(c2OC)OCO3)CCN1C (centres undefined)	0	0	4	-8	0	17
COc1cc2cc(C(=O)Nc3ccc4c(c3)OCCO4)[nH]c2cc1OC	-5	x	x	x	x	x
CCOC(=O)[C@@H]1[C@H]2COc3ccccc3[C@H]2N2C(=O)N(c3ccc(C(F)(F)F)cc3)C(=O)[C@]12C	-3	x	x	x	x	x
OCCC1CN(CC2CCCCC2)CCN1C1CCCC1 (centres undefined)	0	x	x	x	x	x
Cn1c(/C=N/Nc2nc3ccccc3[nH]2)nc2ccccc21	8	6	9	-35	-2	1
COc1ccc2c(c1)sc(=N)n2C	-1	58*	69*	6	0	4
Oc1oc(-c2cccc3ccccc23)nc1C=NCc1ccccc1	1	-2	2	9	x	3
COc1ccc(CC(=O)NCc2cccs2)cc1	17	8	23	10	54*	43*
Cc1ccc(NC(=S)N(CCCN2CCOCC2)Cc2ccco2)cc1C	-6	-1	9	-20	2	5
COc1cc(CNn2cnnc2)ccc1OCC(=O)NC1CCCCC1	6	-2	1	64*	x	2
CC(C)C(=O)NC(c1ccco1)c1ccc2cccnc2c1O (centres undefined)	13	51*	60*	84*	-6	3
O=[N+]([O-])c1ccc(O)c(/C=N/Nc2nc3ccccc3[nH]2)c1	4	-1	5	81*	1	9
COc1ccc(-c2cn3cccnc3n2)cc1Br	0	-1	8	4	1	2
COc1ccc(CN(C)C(=S)Nc2ccc(Cl)cc2)cc1	-1	39*	36*	-7	1	2
Cc1ccc(C(=O)Nc2nc(C)c(C(=O)Nc3ccc4c(c3)CCC4)s2)cc1	16	3	9	66*	183*	3
CCCC(=O)Nc1ccc(NC(=S)NC(=O)c2ccccc2[N+](=O)[O-])cc1	-3	-5	5	-19	x	10*
Cc1cc(C)cc(N=Cc2[nH]c3ccc(Br)c(Cl)c3c2O)c1	13	-7	0	-9	-1	31*
CC(C)NC(=O)Cn1c(SCC(=O)N2c3ccccc3CC2C)nc2ccccc21 (centres undefined)	-4	3	95*	0	-3	5
CCC(=O)NC(c1cccs1)c1ccc2cccnc2c1O (centres undefined)	28*	77*	59*	85*	0	3
C/C(=N\NC(=O)c1c(C)nc2ccccn12)c1ccccc1F	-4	x	x	x	x	x
COc1ccc(OCC(O)CNC(C)c2ccccc2)cc1 (centres undefined)	7	x	x	x	x	x
O=C(Nc1ccccc1)N1CCC(c2nc(-c3ccc(S(=O)(=O)N4CCOCC4)cc3)no2)CC1	0	-4	9	8	-2	26*
SMILES	IEC-6 cytotox	Ba/F3 V617F tox	BaF3 parental	APP transl inh	b-catenin transl	MT stabilize HCS
CCC(O)C1CCN(C(=O)c2cc(COc3ccc4ncccc4c3)on2)CC1 (centres undefined)	14	47*	68*	4	1	2
COc1ccc(S(=O)(=O)NC(C)C(=O)N2CCCC2)cc1C (centres undefined)	2	x	x	x	x	x
COc1ccc(-c2nc(-c3ccccn3)no2)cc1	28*	34*	35*	46*	0	1
Cn1ncc2c(Nc3cccc([N+](=O)[O-])c3)ncnc21	-4	x	x	x	x	x
O=C(Nc1ccccc1C(=O)Nc1ccccc1C(=O)O)c1ccccc1	20	x	x	x	x	x
Cc1cc(C)nc(NC(=O)c2ccc(COc3ccccc3Cl)cc2)c1	19	62*	71*	3	0	5
CCOc1ccccc1N1CC(C(=O)N(C)Cc2cccnc2)CC1=O (centres undefined)	3	x	x	x	x	x
COC(=O)C(c1ccccc1)C(C(=O)OC)c1ccccc1 (centres undefined)	-12	x	x	x	x	x
Cc1cccc(N2CCN(C(=S)c3ccc(-c4ccccc4[N+](=O)[O-])o3)CC2)c1	-2	-2	6	-5	1	23*
CC1(C)COC(c2cc([N+](=O)[O-])ccc2Cl)=N1	1	-5	0	-9	-6	1
OCCCNc1ncnc2c1[nH]c1ccccc12	2	-3	-1	x	0	x
O=C(C1=NNCC1c1ccccc1)C1OC1c1ccccc1 (centres undefined)	-4	0	-2	x	2	x
CCOc1cccc(-c2c(C(=O)N/N=C(\C)c3ccccn3)nnn2-c2nonc2N)c1	52*	x	x	x	x	x
FC(F)Oc1ccc(-n2cc(-c3ccccc3)[n+]3c2CCCCC3)cc1	-2	65*	63*	x	0	x
Cc1cccc(N2CCN(C(=O)N3CCOCC3)CC2)c1C	8	0	6	4	30	36*
CCOCCCn1c(=S)[nH]c2cc(C(=O)NC3CCCC(C)C3C)ccc2c1=O (centres undefined)	3	x	x	x	x	x
Cc1ccc(CCC(=O)Nc2ncc(Cc3cccc(Cl)c3Cl)s2)o1	-2	0	0	96*	100*	7
O=C(Nc1csc(Cc2c(Cl)cccc2Cl)n1)NN1CCOCC1	4	x	x	x	x	x
Cn1cnc([N+](=O)[O-])c1S(=O)(=O)c1cccc(Cl)c1	68*	86*	102*	9	-1	3
COc1ccc(-c2noc(C3CCCN(C(=O)c4ccc(F)cc4)C3)n2)cc1 (centres undefined)	1	x	x	x	x	x
CC1=CCC2COC(c3ccc[n+](Cc4ccccc4)c3)C1C2 (centres undefined)	-2	46*	67*	-16	-2	2
O=C(N/N=C/c1c(O)ccc2ccccc12)c1ccc(CO)nc1	4	x	x	x	x	x
Cc1ccc(-c2nc(NC(=O)c3nn(C)cc3[N+](=O)[O-])sc2C)cc1C	15	92*	85*	96*	32	49
S=C(Nc1cccc(Cl)c1)N1CCN(Cc2ccccc2)CC1	-3	1	9	4	3	2
